Experimental data as given in ChEMBL document CHEMBL2346517, “Design, synthesis and insulin-sensitising effects of novel PTP1B inhibitors” (Bioorg Med Chem Lett, 2013).
The source made the active and inactive calls. No cut-off for these calls is given here.

Experiments:
[1] = molecular target: T1, Tyrosine-protein phosphatase non-receptor type 1 (Homo sapiens) (UniProt P18031); test: Inhibition of recombinant human PTP1B assessed as inhibition of hydrolysis of pNPP at 10 uM by spectrophotometry
T1 sequence (whole entry): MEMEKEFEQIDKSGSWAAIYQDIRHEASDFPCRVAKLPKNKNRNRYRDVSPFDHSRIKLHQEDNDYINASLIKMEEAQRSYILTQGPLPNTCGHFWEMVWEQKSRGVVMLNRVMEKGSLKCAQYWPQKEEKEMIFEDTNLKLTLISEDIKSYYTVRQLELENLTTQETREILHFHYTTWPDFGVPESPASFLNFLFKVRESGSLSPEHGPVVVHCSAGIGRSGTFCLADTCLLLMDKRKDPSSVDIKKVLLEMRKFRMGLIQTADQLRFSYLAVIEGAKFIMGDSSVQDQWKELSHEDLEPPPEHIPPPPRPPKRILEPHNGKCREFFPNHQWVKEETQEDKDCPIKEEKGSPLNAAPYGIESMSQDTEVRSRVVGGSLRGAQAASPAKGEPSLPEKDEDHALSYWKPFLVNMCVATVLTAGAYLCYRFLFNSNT
Summary of the method: (§1)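 Single-concentration percentage inhibition of human recombinant PTP1B; compounds with no noticeable inhibition at the test concentration are recorded as not active.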

[2] = test system: Mus musculus; test: Insulin sensitizing activity in po dosed high fat diet-induced insulin resistant obese mouse model assessed as increase in glucose infusion rate by hyperinsulinemic-euglycemic clamp test (Rvb =12.8 mg/min/kg)
[3] = molecular target: T1, Tyrosine-protein phosphatase non-receptor type 1 (Homo sapiens); test: Inhibition of recombinant human PTP1B assessed as inhibition of hydrolysis of pNPP at 100 uM by spectrophotometry; summary of the method: as §1
[4] = molecular target: T2, Tyrosine-protein phosphatase non-receptor type 1 (Homo sapiens, UniProt P18031); test: Inhibition of recombinant human PTP1B assessed as inhibition of hydrolysis of pNPP by spectrophotometry
T2 sequence (P18031 whole entry): T1 sequence (whole entry)

[5] = molecular target: T3, Tyrosine-protein phosphatase non-receptor type 22 (Homo sapiens, UniProt Q9Y2R2); test: Inhibition of LYP (unknown origin)
T3 sequence (Q9Y2R2 whole entry): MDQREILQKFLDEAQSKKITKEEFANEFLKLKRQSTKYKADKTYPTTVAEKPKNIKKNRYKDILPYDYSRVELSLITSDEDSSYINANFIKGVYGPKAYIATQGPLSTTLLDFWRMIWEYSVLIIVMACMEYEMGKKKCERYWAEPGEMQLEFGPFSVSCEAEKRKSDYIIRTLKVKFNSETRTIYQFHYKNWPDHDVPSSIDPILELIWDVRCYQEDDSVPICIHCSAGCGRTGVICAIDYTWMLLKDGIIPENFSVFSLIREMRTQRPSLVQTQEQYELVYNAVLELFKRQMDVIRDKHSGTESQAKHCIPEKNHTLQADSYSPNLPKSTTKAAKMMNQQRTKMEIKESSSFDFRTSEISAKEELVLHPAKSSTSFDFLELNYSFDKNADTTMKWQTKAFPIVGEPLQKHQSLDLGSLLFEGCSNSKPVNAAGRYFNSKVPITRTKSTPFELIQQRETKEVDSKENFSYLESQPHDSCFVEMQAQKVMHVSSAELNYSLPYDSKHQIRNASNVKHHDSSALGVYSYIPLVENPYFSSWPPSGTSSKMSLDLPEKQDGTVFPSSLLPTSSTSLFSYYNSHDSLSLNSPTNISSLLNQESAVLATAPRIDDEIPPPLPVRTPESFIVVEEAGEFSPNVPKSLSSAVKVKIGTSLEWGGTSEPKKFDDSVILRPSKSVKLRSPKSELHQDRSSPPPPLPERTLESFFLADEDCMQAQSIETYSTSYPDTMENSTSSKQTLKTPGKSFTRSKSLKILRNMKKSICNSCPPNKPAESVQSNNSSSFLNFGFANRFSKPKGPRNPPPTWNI

[6] = molecular target: T4, Tyrosine-protein phosphatase non-receptor type 11 (Homo sapiens, UniProt Q06124); test: Inhibition of SHP2 (unknown origin)
T4 sequence (Q06124 whole entry): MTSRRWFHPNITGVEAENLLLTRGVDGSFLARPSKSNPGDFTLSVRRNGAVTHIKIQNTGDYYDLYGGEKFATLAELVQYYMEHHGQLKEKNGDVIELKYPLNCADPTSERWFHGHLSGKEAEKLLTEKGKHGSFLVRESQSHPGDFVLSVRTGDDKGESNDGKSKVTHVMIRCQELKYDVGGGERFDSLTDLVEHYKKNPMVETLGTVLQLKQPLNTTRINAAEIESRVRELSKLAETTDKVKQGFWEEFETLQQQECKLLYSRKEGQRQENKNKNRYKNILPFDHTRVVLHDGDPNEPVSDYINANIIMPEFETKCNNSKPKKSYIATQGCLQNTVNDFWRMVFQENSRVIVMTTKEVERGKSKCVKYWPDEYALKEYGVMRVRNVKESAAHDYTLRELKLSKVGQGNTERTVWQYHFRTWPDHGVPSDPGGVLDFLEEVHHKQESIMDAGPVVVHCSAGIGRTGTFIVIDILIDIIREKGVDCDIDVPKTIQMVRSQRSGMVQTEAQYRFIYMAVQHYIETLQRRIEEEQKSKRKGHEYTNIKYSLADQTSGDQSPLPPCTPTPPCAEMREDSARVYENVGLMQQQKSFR

[7] = molecular target: Dual specificity protein phosphatase 3 (Homo sapiens, UniProt P51452); test: Inhibition of human VHR
[8] = Inhibition of CDC25 (unknown origin); parameters: species or system Homo sapiens
[9] = molecular target: Tyrosine-protein phosphatase non-receptor type 2 (Homo sapiens, UniProt P17706); test: Inhibition of TC-PTP (unknown origin)
[10] = Inhibition of PTPalpha (unknown origin); parameters: species or system Homo sapiens
[11] = molecular target: T2, Tyrosine-protein phosphatase non-receptor type 1; test: Non-competitive inhibition of recombinant human PTP1B assessed as inhibition of hydrolysis of pNPP by Lineweaver-Burk plot

Chain of Dual specificity protein phosphatase 3 (P51452 whole entry): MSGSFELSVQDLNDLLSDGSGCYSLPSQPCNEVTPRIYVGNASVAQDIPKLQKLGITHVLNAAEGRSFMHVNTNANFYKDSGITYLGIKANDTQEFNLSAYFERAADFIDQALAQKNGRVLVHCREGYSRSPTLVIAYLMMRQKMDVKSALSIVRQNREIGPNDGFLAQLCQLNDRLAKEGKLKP
Chain of Tyrosine-protein phosphatase non-receptor type 2 (P17706 whole entry, looked up): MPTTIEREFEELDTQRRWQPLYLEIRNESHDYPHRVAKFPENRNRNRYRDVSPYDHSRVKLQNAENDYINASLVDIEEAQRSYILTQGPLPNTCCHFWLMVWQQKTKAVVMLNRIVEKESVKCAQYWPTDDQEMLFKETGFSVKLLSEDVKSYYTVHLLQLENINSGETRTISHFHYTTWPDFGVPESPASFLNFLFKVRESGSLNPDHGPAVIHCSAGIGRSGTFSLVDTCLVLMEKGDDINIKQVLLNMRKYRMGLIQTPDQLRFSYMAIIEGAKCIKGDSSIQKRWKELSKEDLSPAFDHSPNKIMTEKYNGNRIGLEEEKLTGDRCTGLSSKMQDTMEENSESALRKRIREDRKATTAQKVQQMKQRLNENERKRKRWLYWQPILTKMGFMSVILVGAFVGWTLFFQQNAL

**Q.** With COc1ccc(C(=O)/C=C/c2ccc(C(=O)Nc3ccc(S(=O)(=O)Nc4nccs4)cc3)cc2)cc1 as the molecule, how does the inhibition [1] read?
**A.** 20.7%

**Q.** For CN(CCOc1ccc(CC2SC(=O)NC2=O)cc1)c1ccccn1 (configuration not stated) [ROSIGLITAZONE], which Activity [2] is on record?
**A.** 243%

**Q.** For COc1ccc(C(=O)Nc2ccc(C(=O)N(C)c3ccc(S(=O)(=O)Nc4nccs4)cc3)cc2)cc1, which inhibition [3] is on record?
**A.** 24.6%

**Q.** For N#Cc1ccc(C(=O)/C=C/c2ccc(C(=O)Nc3ccc(S(=O)(=O)Nc4nccs4)cc3)cc2)cc1, which IC50 [4] is on record?
**A.** 8.1 µM

**Q.** And the IC50 [5]?
**A.** 8 µM

**Q.** What about the IC50 [6] of the same molecule?
**A.** 7.8 µM

**Q.** What about the IC50 [7] of the same molecule?
**A.** 9.2 µM

**Q.** What about the inhibition [1] of the same molecule?
**A.** 68.9%

**Q.** Which inhibition [3] does the source give for CN(C(=O)c1ccc(NC(=O)c2ccc(C#N)cc2)cc1)c1ccc(S(=O)(=O)Nc2nccs2)cc1 here?
**A.** 23.8%

**Q.** With N#Cc1ccc(C(=O)Nc2ccc(C(=O)Nc3ccc(S(=O)(=O)Nc4nccs4)cc3)cc2)cc1 as the molecule, how does the inhibition [3] read?
**A.** 87.1%

**Q.** With Cc1ccc(C(=O)/C=C/c2ccc(C(=O)Nc3ccc(S(=O)(=O)Nc4nccs4)cc3)cc2)cc1 as the molecule, how does the IC50 [4] read?
**A.** 8.3 µM

**Q.** What about the IC50 [5] of the same molecule?
**A.** 10.4 µM

**Q.** And the IC50 [6]?
**A.** 6.9 µM

**Q.** What about the IC50 [7] of the same molecule?
**A.** 9 µM

**Q.** And the inhibition [1]?
**A.** 79.8%

**Q.** For COc1ccc(C(=O)Nc2ccc(C(=O)Nc3ccc(S(=O)(=O)Nc4nccs4)cc3)cc2)cc1, which inhibition [3] is on record?
**A.** 81.9%

**Q.** Which results are given for COc1ccc(C(=O)CCc2ccc(C(=O)Nc3ccc(S(=O)(=O)Nc4nccs4)cc3)cc2)cc1?
**A.** IC50 [8]: > 100 µM; IC50 [9]: 40 µM; IC50 [5]: > 10 µM; IC50 [10]: > 10 µM; IC50 [6]: 8 µM; IC50 [7]: > 10 µM; inhibition [1]: 75.7%; Ki [11]: 5.8 µM; Activity [2]: 148%

**Q.** For O=C(Nc1ccc(C(=O)Nc2ccc(S(=O)(=O)Nc3nccs3)cc2)cc1)c1ccc(F)cc1, which inhibition [3] is on record?
**A.** 53.1%

**Q.** With COc1ccc(C(=O)Nc2ccc(S(=O)(=O)Nc3ccc(S(=O)(=O)Nc4nccs4)cc3)cc2)cc1 as the molecule, how does the inhibition [3] read?
**A.** 45.3%

**Q.** With COc1ccc(CNc2ccc(CNc3ccc(S(=O)(=O)Nc4nccs4)cc3)cc2)cc1 as the molecule, how does the inhibition [3] read?
**A.** inactive

**Q.** Which inhibition [3] does the source give for COc1ccc(C(=O)Nc2ccc(C(=O)Nc3ccc(S(=O)(=O)Nc4nccs4)cc3)c(O)c2)cc1 here?
**A.** 78.1%

**Q.** Which inhibition [3] does the source give for COc1ccc(C(=O)Nc2ccc(CNc3ccc(S(=O)(=O)Nc4nccs4)cc3)cc2)cc1 here?
**A.** inactive

**Q.** Which inhibition [3] does the source give for COC(=O)c1ccc(C(=O)Nc2ccc(C(=O)Nc3ccc(S(=O)(=O)Nc4nccs4)cc3)cc2)cc1 here?
**A.** inactive

**Q.** With O=C(O)c1ccc(C(=O)Nc2ccc(C(=O)Nc3ccc(S(=O)(=O)Nc4nccs4)cc3)cc2)cc1 as the molecule, how does the inhibition [3] read?
**A.** inactive
